Experimental data published in ChEMBL document CHEMBL3227978, “Azetidine derivatives of tricyclic antidepressant agents” (J Med Chem, 1979).
Active and inactive are the calls of the source. The rule behind the calls is not given here.

What was measured:
Mus musculus [1] = test: Antidepressant activity in ICEM:CET (SPF Caw) mouse assessed as antagonism of reserpine-induced blepharospasm at 25 mg/kg, po administered via gavage 30 mins before reserpine challenge measured 1 hr after reserpine treatment; format: functional, organism-based; design: dose 25 mg/kg
In short: (§1)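 Male mice, 18-22 g, groups of ten, housed the evening before with a 9-h fast and water until 2 h before testing. Gavage dosing at 25 mg/kg in 0.5% Methocel, 30 min before reserpine 2.5 mg/kg ip in 0.5% acetic acid. Read blind: blepharospasm scored (Rubin scale) at 1 h, rectal thermocouple temperature at 4 h.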

Mus musculus [2] = test: Antidepressant activity in ICEM:CET (SPF Caw) mouse assessed as antagonism of reserpine-induced hypothermia at 25 mg/kg, po administered via gavage 30 mins before reserpine challenge measured 4 hrs after reserpine treatment; format: functional, organism-based; design: dose 25 mg/kg; in short: as §1
Mus musculus [3] = test: Antidepressant activity in po dosed ICEM:CET (SPF Caw) mouse assessed as antagonism of reserpine-induced blepharospasm administered via gavage 30 mins before reserpine challenge measured 1 hr after reserpine treatment; format: functional; settings: Mus musculus, ICEM:CET(SPF Caw), po; read-out: ED50
In short: (§2)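 Groups of ten male mice (18-22 g), fasted 9 h with water until 2 h pre-test. Oral gavage in 0.5% Methocel at doses below the 25 mg/kg screen, 30 min before reserpine 2.5 mg/kg ip. Blepharospasm scored blind at 1 h, rectal temperature at 4 h. ED50 estimated by eye-fit linear plots on semilogarithmic paper.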

[4] = Orientative acute toxicity in po dosed ICEM:CET (SPF Caw) mouse administered via gavage measured for 60 mins after drug dosing by Irwin's test; format: organism-based; settings: ICEM:CET (SPF Caw), in vivo
In short: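 Male ICEM:CET (SPF Caw) mice, 18-22 g. Oral gavage, suspended or dissolved in 0.5% Methocel at 0.1 mL/10 g body weight. Doses of at least 25, 50, 100, 200, 400 and 800 mg/kg, four animals per dose. Animals were observed closely for 60 min after dosing during Irwin's symptomatologic test, and an approximate LD50 was estimated.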

Mus musculus [5] = test: Antidepressant activity in po dosed ICEM:CET (SPF Caw) mouse assessed as antagonism of reserpine-induced hypothermia administered via gavage 30 mins before reserpine challenge measured 4 hrs after reserpine treatment; format: functional; settings: Mus musculus, ICEM:CET(SPF Caw), po; read-out: ED50; in short: as §2
Mus musculus [6] = test: Anticonvulsant activity in po dosed ICEM:CET (SPF Caw) mouse assessed as antagonism of pentylenetetrazole-induced flexor-extensor tonic convulsions administered via gavage 30 mins before pentylenetetrazole challenge; format: functional; settings: Mus musculus, ICEM:CET(SPF Caw), po; read-out: ED50
In short: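 Male mice, 18-22 g, dosed orally by gavage in 0.5% Methocel (0.1 mL/10 g), starting at a 50 mg/kg screening dose, then graded doses. Pentylenetetrazole 130 mg/kg ip given 30 min later. Ten mice per dose and for controls. Dose preventing flexor-extensor tonic convulsions in 50% of animals read from dose-response curves (ED50).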

Row | Compound | Activity (Mus musculus [1]) | Activity (Mus musculus [2]) | ED50 (Mus musculus [3]) [mg/kg] | LD50 at 1 h [4] [mg/kg] | ED50 (Mus musculus [5]) [mg/kg] | ED50 (Mus musculus [6]) [mg/kg]
1 | CC(C)N1CC(CN2c3ccccc3COc3ccccc32)C1 | inactive | inactive | – | – | – | –
2 | c1ccc2c(c1)COc1ccccc1N2CC1CNC1 | inactive | inactive | – | – | – | –
3 | CC(C)(C)N1CC(N2c3ccccc3CCc3ccc(Cl)cc32)C1 | inactive | inactive | – | – | – | –
4 | CC(C)(C)N1CC(N2c3ccccc3Sc3ccc(C(F)(F)F)cc32)C1 | inactive | inactive | – | – | – | –
5 | CC(C)(C)N1CC(N2c3ccccc3Sc3ccccc32)C1 | inactive | inactive | – | – | – | –
6 | CC(C)(C)N1CC(N2c3ccccc3CCc3ccccc32)C1 | inactive | inactive | – | – | – | –
7 | CNC1CN(C2c3ccccc3CCc3ccc(OC)cc32)C1 (configuration not stated) | – | – | 14 | 200 | > 25 | > 50
8 | CN(C)CCC=C1c2ccccc2CCc2ccccc21.Cl [AMITRIPTYLINE HYDROCHLORIDE] | – | – | 1.3 | 100 | 6.6 | 8
9 | c1ccc2c(c1)CCc1ccccc1N2CC1CNC1 | inactive | inactive | – | – | – | –
10 | c1ccc2c(c1)CCc1ccccc1N2C1CNC1 | inactive | inactive | – | – | – | –
11 | CNC1CN(C2c3ccccc3CSc3ccccc32)C1 (configuration not stated) | – | – | 12 | 200 | > 25 | 14.7
12 | CNCCN(C)C1c2ccccc2CCc2ccccc21 | – | – | > 25 | 200 | > 25 | 18
13 | CNC1CN(C2c3ccccc3CSc3ccc(Cl)cc32)C1 (configuration not stated) | – | – | > 25 | 400 | > 25 | > 50
14 | CCNC1CN(C2c3ccccc3COc3ccccc32)C1 (configuration not stated) | – | – | 4.8 | 200 | 22.2 | 25.3
15 | c1ccc2c(c1)CCc1ccccc1C2N1CC(N2CCOCC2)C1 | – | – | 17 | > 800 | > 25 | 46.9
16 | CN1CC(N2c3ccccc3CCc3ccccc32)C1 | inactive | inactive | – | – | – | –
17 | OCCN1CCN(C2CN(C3c4ccccc4CCc4ccccc43)C2)CC1 | – | – | > 25 | 400 | > 25 | 31
18 | CC(C)NC1CN(C2c3ccccc3CCc3ccccc32)C1 | – | – | 6.5 | 200 | 8.5 | 23.3
19 | NCC1CN(C2c3ccccc3CCc3ccccc32)C1 | – | – | > 25 | 400 | > 25 | > 50
20 | CC(=O)N(C)C1CN(C2c3ccccc3CCc3ccccc32)C1 | – | – | > 25 | 400 | > 25 | 28
21 | c1ccc2c(c1)CCc1ccccc1C2N1CC(n2ccnc2)C1 | – | – | > 25 | 200 | > 25 | 17.7
22 | CNCC1CN(C2c3ccccc3CCc3ccccc32)C1 | – | – | > 25 | 200 | > 25 | > 50
23 | COc1ccc2c(c1)C(N1CC(N(C)C)C1)c1ccccc1CO2 (configuration not stated) | – | – | > 25 | 400 | > 25 | > 50

Row | Compound | Activity (Mus musculus [1]) | Activity (Mus musculus [2]) | ED50 (Mus musculus [3]) [mg/kg] | LD50 at 1 h [4] [mg/kg] | ED50 (Mus musculus [5]) [mg/kg] | ED50 (Mus musculus [6]) [mg/kg]
24 | CNC1(c2ccccc2)CN(C2c3ccccc3CCc3ccccc32)C1 | – | – | > 25 | > 400 | > 25 | > 50
25 | CC(C)(C)N1CC(N2c3ccccc3C=Cc3ccccc32)C1 | inactive | inactive | – | – | – | –
26 | c1ccc2c(c1)Sc1ccccc1N2C1CNC1 | inactive | inactive | – | – | – | –
27 | CNC1CN(C2c3ccccc3COc3ccccc32)C1 (configuration not stated) | – | – | 2.6 | 200 | 15 | 21.5
28 | NC1CN(C2c3ccccc3CCc3ccccc32)C1 | – | – | 5 | 200 | 12 | 17
29 | CC(C)N1CC(N2c3ccccc3CCc3ccccc32)C1 | inactive | inactive | – | – | – | –
30 | c1ccc2c(c1)CCc1ccccc1C2N1CC(NC2CCCCC2)C1 | – | – | > 25 | 400 | > 25 | > 50
31 | CN(C)CCCN1c2ccccc2CCc2ccccc21.Cl [IMIPRAMINE HYDROCHLORIDE] | – | – | 1.6 | 200 | 12.3 | 19.4
32 | c1ccc2c(c1)COc1ccccc1N2C1CNC1 | inactive | inactive | – | – | – | –
33 | CNC1CN(C2c3ccccc3CCc3ccccc32)C1 | – | – | 2.9 | 400 | 7.3 | 13.4
34 | CN(C)C1CN(C2c3ccccc3CSc3ccc(Cl)cc32)C1 (configuration not stated) | – | – | > 25 | 400 | > 25 | 50
35 | CNC1CN(C2c3ccccc3COc3ccc(Cl)cc32)C1 (configuration not stated) | – | – | > 25 | 100 | > 25 | 15.4
36 | CC(C)(C)N1CC(N2c3ccccc3COc3ccccc32)C1 | inactive | inactive | – | – | – | –
37 | CNC1(C)CN(C2c3ccccc3CCc3ccccc32)C1 | – | – | > 25 | 200 | > 25 | 44.6
38 | CNC1CN(C2c3ccccc3CCc3ccc(Cl)cc32)C1 (configuration not stated) | – | – | > 25 | 400 | > 25 | 27.9
39 | CCNC1CN(C2c3ccccc3CCc3ccccc32)C1 | – | – | 10 | 200 | 12.5 | 16.7
40 | CNC1CCN(C2c3ccccc3CCc3ccccc32)C1 (configuration not stated) | – | – | > 25 | 200 | > 25 | 45
41 | C#CCN(CC#C)C1CN(C2c3ccccc3CCc3ccccc32)C1 | – | – | > 25 | > 800 | 21 | 38
42 | CNCC1CCN1C1c2ccccc2CCc2ccccc21 (configuration not stated) | – | – | > 25 | > 800 | > 25 | > 50
43 | CC(C)NC1CN(C2c3ccccc3COc3ccccc32)C1 (configuration not stated) | – | – | 3.9 | 200 | 24.5 | 27
44 | C#CC(C)(C)NC1CN(C2c3ccccc3CCc3ccccc32)C1 | – | – | 9 | > 800 | > 25 | 19.6
45 | c1ccc(CNC2CN(C3c4ccccc4CCc4ccccc43)C2)cc1 | – | – | 12 | 800 | > 25 | > 50
